Results on six molecules are retold here after ChEMBL document CHEMBL1134666, “Design, synthesis, and biological evaluation of novel nucleoside and nucleotide analogues as agents against DNA viruses and/or retroviruses” (J Med Chem, 2001).

Bounds are passed on as bounds.

The nature of assay [1]: Maximum velocity constant of the rate of phosphorylation was determined against PRPP synthetase.
Assay [2] addresses T1, Adenosine deaminase (Bos taurus) (UniProt P56658).
T1 sequence (whole entry): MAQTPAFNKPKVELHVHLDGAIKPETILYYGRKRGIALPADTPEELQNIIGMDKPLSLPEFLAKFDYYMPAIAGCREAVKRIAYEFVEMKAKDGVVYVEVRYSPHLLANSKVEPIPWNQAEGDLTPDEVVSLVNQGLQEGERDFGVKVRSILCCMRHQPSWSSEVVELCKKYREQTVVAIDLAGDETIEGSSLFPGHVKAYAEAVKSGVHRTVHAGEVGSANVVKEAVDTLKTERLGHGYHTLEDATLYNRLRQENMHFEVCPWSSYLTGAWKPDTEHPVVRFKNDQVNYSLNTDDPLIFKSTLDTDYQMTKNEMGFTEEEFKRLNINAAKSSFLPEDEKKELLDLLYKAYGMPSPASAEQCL
In words: Maximum velocity constant of the rate of deamination was determined against adenosine deaminase. Summed up: (§1)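 Calf mucosal adenosine deaminase in buffer solution. Reaction velocity measured as µmol/min per mg enzyme across substrate concentrations.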

For another assay, the system named is Vero. In words: Michaelis rate constant is determined by the Lineweaver and Burk method against Vero cell thymidine kinase. The format is functional, cell-based. The note with it: Chlorocebus sabaeus.
A short description of assay [3]: Michaelis rate constant is determined by the Lineweaver and Burk method against PRPP synthetase. The essentials: (§2)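 PRPP synthetase (0.04 unit) in 10.0 mM potassium phosphate pH 8.0 with 5.0 mM MgCl2, 2.5 mM PRPP and substrate. Reaction linear; stopped with MeOH after 4 h. Diphosphate products quantified by anion-exchange HPLC.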
Assay [4] in a line: Maximum velocity constant of the rate of phosphorylation was determined against PRPP synthetase. Summed up: as §2
Assay [5] concerns Thymidine kinase (Herpes simplex virus 1). In words: Maximum velocity constant of the rate of phosphorylation was determined in the presence of HSV thymidine kinase.
The target in assay [6] is T1, Adenosine deaminase (Bos taurus). In words: Maximum velocity constant against adenosine deaminase. Summed up: as §1
Assay [7] relates to Thymidine kinase (Herpes simplex virus 1). The experiment in a line: Maximum velocity constant of the rate of phosphorylation was determined against HSV thymidine kinase.

Take `Nc1ncnc2ncn(CCOCP(=O)(O)O)c12`: the Relative Vmax in assay [1] was 0.013. Regarding `Nc1ncnc2ncn(COCCO)c12`, the Relative Vmax in assay [2] came out at 1.5. Besides, the Km in the assay with Vero was > 3 µM. The like results for `Nc1ncnc2c1ncn2[C@@H]1O[C@H](CO)[C@@H](O)[C@@H]1O` were, in that order, 1 and 2.2 µM.

Consider `Nc1ncnc2c1ncn2[C@@H]1O[C@H](COP(=O)(O)O)[C@@H](O)[C@H]1O`, for which the Km in assay [3] amounted to 240 µM. The Relative Vmax in assay [4] was found to be 14. Turning to `Nc1ncnc2c1ncn2COCCO`, in the assay on Vero, the Km was > 3 µM. Moreover, the Relative Vmax is < 3 in assay [5] and 1.5 in assay [6].

The molecule `Nc1nc(O)c2c(ncn2COCCO)n1` had a Relative Vmax in assay [7] of 28.

The Km is the concentration of substrate that gives half-maximal velocity.
